An excerpt weighted towards active compounds, which were near 12% of everything screened.
CHOP inh: inhibitors of CHOP promoter induction, primary screen, cell-based, unfolded protein response, luciferase reporter | inhibition, % at 10 µM | CHO-K1 CHOP-promoter luciferase, tunicamycin-induced, 15-18 h | 220,000 tested, 3.8% active;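 active = compounds that reduced the stress-induced luciferase reporter signal by more than about 70% of percent inhibition, limit read from the data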;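 note: 0% = tunicamycin plus vehicle and 100% = wells without tunicamycin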
Dynein cargo inh: inhibitors of GR-EGFP nuclear translocation, primary screen, dynein cargo transport inhibitor project, imaging, high-content, 3617.4 mouse cells; AID 1381, 2008; test concentration mostly 20 µM; stimulated with dexamethasone, 1 µM; active compounds read low; z-score, hits read low; 220,000 tested, 0.47% active;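 active = plate z-score of nuclear minus cytoplasmic receptor signal below a set negative limit, without overly bright fluorescence or cell loss, cut at about -3.5 in these data, passing the limit was not always enough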;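 note: z-score of nuclear minus cytoplasmic ring GR-EGFP intensity difference per well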
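medium = tetracycline-free induction medium containing charcoal-stripped FBS | also added = 1.0 µM final dexamethasone stimulus | schedule = 48 h induction, 1 h compound, 30 min dex at 37 °C | technique = fixed, Hoechst-stained cells imaged at 10x for EGFP | measure = GR-EGFP nuclear translocation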
MT stabilize HCS: microtubule stabilizers in HeLa cells, primary screen, imaging, high-content imaging. HeLa tubulin immunostaining HCS, 24 h; share of cells brighter than vehicle mean+2SD. % tubulin-high responders, % at 10 µM. 200,000 tested, 0.83% active. AID 2205, 2009;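 active = plate Z-score above 3 for both tubulin-high and condensed-nucleus cell shares, with cell loss under 80%, at 10 µM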;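 note: anti alpha tubulin signal scored within the nucleus-defined area of each cell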
Lmaj promast: Leishmania major promastigote growth inhibition, primary screen. Leishmania major promastigotes, resazurin fluorescence viability. inhibition, % at 10 µM. 200,000 tested, 9% active; in the data active = inhibition above about 50%;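 note: promastigotes grown with compound for 44 hours at 28 °C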
Autophagy mod: autophagy modulators in MEF cells, primary screen, imaging, high-content, MEF GFP-LC3; MEF GFP-LC3 puncta imaging; test concentration mostly 10 µM; AID 463193, 2010; 190,000 tested, 0.98% active; calls only at 10 µM (by protocol);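 active = percentage of spot-positive cells more than 3 SD above its plate mean, without a fluorescence outlier flag or 80% toxicity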;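 note: spot-positive cell cutoff set from DMSO-treated cells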
bCat nuc transl: modulators of beta-catenin nuclear translocation, primary screen, imaging, HeLa cells, immunofluorescence, high-content; nuclear translocation activity, % at 5 µM; 190,000 tested, 0.3% active; AID 1665, 2009;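 active = nuclear translocation activity above 50% at 5 µM, with a well cell count of 50 or more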;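 note: per-cell ratio of nuclear to cytoplasmic median beta-catenin stain intensity; plate controls were DMSO negative control for no effect and GSK-3 inhibitor IX positive control for full effect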
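Read-out: Nuclear/cytoplasmic beta-catenin signal ratio, % activation | Assay system: Human HeLa cell line | Times: 24 h compound exposure at 37°C, 5% CO2 | Signal: Fluorescence imaging of beta-catenin antibody stain plus DAPI | Dosing: 5 µM primary, 0.02–20 µM confirmation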
Numbers without * were called inactive; i = inactive; nt = no result shown; + = active, no number.

SMILES | CHOP inh | Dynein cargo inh | MT stabilize HCS | Lmaj promast | Autophagy mod | bCat nuc transl
CCOC(=O)c1ccc(Cl)c(NC(=O)c2cccnc2)c1 | -2.7 | 0.152 | 2.0 | -5.2 | i | -1.1
Cc1cc(C)[n+](C)n1CC(O)Cn1c2ccccc2c2ccccc21 (centres undefined) | 3.1 | -0.226 | 2.6 | -3.1 | i | -4.6
Cn1c(=NC(=O)c2ccc(S(=O)(=O)N3CCCc4ccccc43)cc2)sc2cc(S(C)(=O)=O)ccc21 | 35.4 | -0.296 | 1.5 | 99.1* | i | -0.3
S=c1[nH]nc(-c2cccs2)n1/N=C/c1cn(-c2ccccc2)nc1-c1cccs1 | 79.2* | -0.572 | nt | nt | nt | -0.8
Oc1ccc(C=Nc2ccc3ncccc3c2)c(O)c1 | -25.8 | -0.672 | 2.5 | 93.3* | i | -0.7
CCCCNC(=S)N/N=C/c1ccc(OCC(=O)Nc2c(C)cc(C)cc2C)c(OC)c1 | 49.6 | 0.291 | 7.3 | -1.2 | i | -0.1
O=C(CSc1c(F)c(F)cc(F)c1F)Nc1ccc(C2SCCS2)cc1 | 8.0 | 0.135 | nt | nt | nt | 2.9
CCOC(=O)Cn1c(=O)cc(C)c2ccccc21 | 2.4 | -0.131 | 3.1 | -2.1 | i | 0.5
Cc1ccc(Sc2nc3c(c(=O)[nH]c(=O)n3C)n2CCc2ccccc2)cc1 | 95.4* | -0.263 | 2.1 | 9.5 | i | -2.1
O=C1C2C(C(=O)N1/N=C/c1ccc(N3CCCCC3)o1)C1C=CC2C12CC2 (centres undefined) | 2.0 | -0.879 | 3.4 | -4.9 | i | -1.1
Cc1ccc(CC(=O)NCCC(=O)O)cc1 | -30.6 | 0.22 | nt | nt | nt | 1.2
COC(=O)c1ccc(OCC(=O)Nc2nn(-c3ccccc3)nc2C(N)=O)cc1 | -12.0 | -0.323 | 3.9 | -5.5 | i | nt
CCNC(=S)N(Cc1cc2c(C)ccc(C)c2[nH]c1=O)C1CCCC1 | 25.5 | -0.908 | 3.1 | 66.6* | i | -0.2
O=C(Nc1cccc(C(F)(F)F)c1)c1cc2c(=O)c3ccccc3oc2nc1C(F)(F)F | -12.5 | 0.988 | 1.7 | 62.5* | i | -5.5
Cc1ccc(C2Nc3ccc4ccccc4c3C3=C2C(=O)CC(C)(C)C3)o1 (centres undefined) | 20.0 | 0.0565 | 3.3 | 23.2 | i | 6.6
CCOC(=O)c1nc(-c2ccccc2)sc1C(C)=O | 2.4 | 0.055 | nt | nt | nt | -3.4
O=C(CCn1c(=O)c2ccccc2n(CC(=O)NC2CCCC2)c1=O)NCc1ccco1 | -0.4 | -1.03 | 2.6 | 100.0* | i | -10.2
COC(=O)c1ccc2nc(Nc3nc4c(F)cc(F)cc4s3)sc2c1 | 92.5* | 0.242 | 2.9 | 51.5* | i | -5.7
COc1nc(N(C)S(=O)(=O)c2ccc(C)cc2)nc(C)c1Cl | 83.3* | -1.54 | 3.6 | 0.3 | i | -2.3
CCOc1ccc(N(CC(=O)Nc2cccc(N(C)S(C)(=O)=O)c2)S(=O)(=O)c2ccccc2)cc1 | 10.4 | -0.285 | 4.1 | 54.5* | i | nt
O=C(c1ccc(Cn2c(=O)[nH]c3ccccc3c2=O)cc1)N1CCN(c2ccc(F)cc2)CC1 | 45.9 | -0.247 | 1.3 | 91.5* | i | -3.3
O=C(OCc1cc(=O)n2c(n1)sc1ccccc12)c1ccc2c(=O)n3c(nc2c1)CCC3 | nt | nt | nt | nt | nt | 0.1
CCOC(=O)C1=C(C)N=C2SCCC(=O)N2[C@@H]1/C=C/c1ccccc1 | 20.8 | -0.747 | 1.6 | -1.2 | i | 1.0
O=C(O)c1ccc(N/N=C/c2cccc(F)c2)cc1 | 2.8 | -0.93 | 3.8 | 64.9* | i | -0.4
Cc1ccc(NCC(=O)N/N=C/c2ccc(C(=O)O)cc2)cc1 | -22.5 | -0.833 | nt | nt | nt | 0.2
SMILES | CHOP inh | Dynein cargo inh | MT stabilize HCS | Lmaj promast | Autophagy mod | bCat nuc transl
CCCC1Cc2c(sc3nc(SC)nc(N)c23)CO1 (centres undefined) | 74.5* | 0.631 | 7.6 | 5.2 | i | -1.2
Cc1cc(NC(=O)CSc2nc3ccccc3c(=O)n2Cc2ccccc2)no1 | 33.5 | -0.894 | 3.9 | 13.5 | i | 0.6
COc1cc(NC(=O)c2cccs2)c(C(=O)OCC(=O)NC(C)c2ccccc2)cc1OC (centres undefined) | 9.7 | 0.272 | 2.4 | 1.8 | i | -0.4
COc1ccc(/C=N/NC(=O)CC2N=C(Cc3ccccc3)NNC2=O)cc1OC (centres undefined) | -43.3 | -0.681 | 3.7 | -4.7 | i | nt
Cc1cc(Br)ccc1OCCCCNCCO | 1.6 | -0.508 | 1.4 | 85.6* | i | 3.2
O=C(Nc1cccc2ccccc12)c1ccc(Cn2cc(Cl)cn2)cc1 | 14.9 | 0.579 | 2.6 | -1.9 | i | -1.3
OCCNCCCCSc1ccc(Cl)cc1 | 21.8 | -0.268 | 4.3 | 95.8* | i | -0.3
Cc1ccc(Cl)cc1N1CCN(C(=O)C2(S(=O)(=O)c3ccc(Cl)cc3)CC2)CC1 | 43.6 | -0.836 | 3.2 | 97.1* | i | 1.9
CCC(CC)C(=O)Nc1nc(-c2ccc3c(c2)CCN3C(=O)C2CC2)c(C)s1 | 62.4 | 0.426 | 2.3 | 16.0 | i | 3.7
Cc1cccc(NC(=O)CSc2nc3nc4c(cc3c(=O)n2-c2ccccc2)CCCC4)c1 | 80.2* | -0.202 | 2.3 | 31.3 | i | 0.8
Cc1cc(Nc2nn(C)c(N)c2C#N)ccc1F | -0.4 | 0.207 | 4.0 | -6.9 | i | 1.5
COc1ccc2cc3cc(C(=O)NCc4ccco4)oc3nc2c1 | -5.8 | 1.74 | 0.7 | 59.8* | i | nt
Cc1ccc(-n2ncc3c(=O)n(CC(=O)N4CCN(c5ccccc5)CC4)cnc32)cc1 | 82.2* | 1.89 | 2.4 | -4.2 | i | -0.5
Cc1cccc(Cn2nc(-n3cccc3)c3c(C)cc(C)nc32)c1 | 69.1 | 0.319 | 2.7 | 7.9 | i | 1.1
CCC(=O)NCCc1c[nH]c2ccccc12 | 10.8 | 2.41 | 1.5 | -3.2 | i | 0.1
CCc1[nH]nc(C(=O)N2CCCC(CCC(=O)N3CCN(c4ccccn4)CC3)C2)c1C (centres undefined) | -1.9 | 0.149 | 1.8 | -5.9 | i | -0.6
COc1cc(C(=O)O/N=C(\N)c2ccc([N+](=O)[O-])cc2)cc(OC)c1OC | -9.1 | 0.259 | 6.3 | 55.7* | i | nt
COc1ccc(Cn2c(N)c(C#N)c3nc4ccccc4nc32)cc1OC | 24.4 | -0.854 | 1.2 | 18.0 | i | nt
CNCC(=O)N1CCN(c2ncc(C(F)(F)F)cc2Cl)CC1 | 5.5 | -0.202 | 3.5 | 71.1* | i | -1.5
CCOC(=O)c1ccc(NCCOC)c([N+](=O)[O-])c1 | -15.4 | -0.566 | 2.8 | -4.6 | + | -2.3
Cc1cccc(NC(=O)c2ccc(S(=O)(=O)N3CCOCC3)cc2)n1 | 11.4 | -0.231 | 3.8 | 2.5 | i | -0.9
Cc1ccc(S(=O)(=O)c2nc(Nc3nccs3)sc2Cl)cc1 | 72.2* | -0.558 | 3.7 | -3.2 | i | nt

High-throughput results from PubChem.
